The record followed here is ChEMBL document CHEMBL1124957, “6-Benzoxazinylpyridazin-3-ones: potent, long-acting positive inotrope and peripheral vasodilator agents” (J Med Chem, 1990).

Molecules are shown by their SMILES.

The test system of test [1] is Canis familiaris. Put plainly: Heart rate (HR) in dog after intravenous dose of 0.470 mg/kg. The format is functional, Canis lupus familiaris. Conditions: dose 0.47 mg/kg. The procedure, abridged:
(§1)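 Anesthetized adult mongrel dogs (sodium pentobarbital 45 mg/kg ip), artificially respired; MAP from cannulated femoral artery, infusion into femoral vein. Dopamine standard (10–15 μg/kg/min, 3 min) checked inotropic responsiveness. Compounds dissolved in DMF, diluted to 10% final in saline; stepwise 3–4 increasing doses, each infused over 5 min after prior peak. CF, MAP, HR expressed as % change from predrug control vs cumulative dose.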

Test [2] has as its system Canis familiaris. Put plainly: Mean arterial blood pressure (MAP) in dog after intravenous dose of 0.470 mg/kg. The format is functional, Canis lupus familiaris. Details: unit: % change from predrug control. Conditions: dose 0.47 mg/kg. In short, it runs like this:
as §1

In test [3] the test system is Canis familiaris. Kind of test: Effective dose required to increase the myocardial contractile force (CF) 50% above base line when administered intravenously. The format is functional. Conditions: Canis lupus familiaris, Myocardium, iv. The procedure, abridged: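 Dopamine standard (10–15 μg/kg/min, 3 min) checked inotropic responsiveness. Compounds dissolved in DMF, diluted to 10% final in saline; stepwise 3–4 increasing doses, each infused over 5 min after prior peak. CF, MAP, HR expressed as % change from predrug control vs cumulative dose.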

Test [4] has as its target phosphodiesterase fraction III (Canis familiaris). Put plainly: Inhibition of cardiac phosphodiesterase-3 isolated from canine heart.
The test system of test [5] is Canis familiaris. Kind of test: Heart rate in dog following 1.875 mg/kg i.v. administration. The format is functional, Canis lupus familiaris. The following applies: route intravenous. In short, it runs like this: as §1
Test [6] concerns Canis familiaris. Put plainly: Mean arterial blood pressure in dog following 1.875 mg/kg i.v. administration. The format is functional, Canis lupus familiaris. Conditions: route intravenous. The procedure, abridged: as §1
Test [7] has as its system Canis familiaris. Kind of test: Myocardial contractile force (CF) in dog after intravenous dose of 1.875 mg/kg. The format is functional, Canis lupus familiaris, Myocardium. The procedure, abridged:
as §1

What is called ED50 is the dose that gives a 50% effect, or the effect in half of the subjects. The IC50 is the midpoint of a concentration-inhibition curve. With `Cc1cc2c(cc1C1=NNC(=O)CC1C)NC(=O)CO2` (centres undefined), the Activity in test [1] is recorded as 20; in test [2], -4. The compound further registered a 50% effective dose (ED50) in test [3] of 0.137 mg/kg. In test [4], this compound returned a half-maximal inhibitory concentration (IC50) of 20 µM.

As for `CS(=O)(=O)N1CCOc2ccc(C3=NN(c4ccccc4)C(=O)CC3)cc21`, the values for the Activity in test [5], in test [6] and in test [7] were 6, 9 and 30, respectively. The compound also yielded a median effective dose (ED50) in test [3] of more than 1.88 mg/kg. This compound registered an IC50 in test [4] of 200 µM.

In the case of `CC(=O)N1CCOc2ccc(C3=NNC(=O)CC3)cc21`, the Activity in test [5] was 20; in test [6], -14; in test [7], 121. In test [3], this compound returned an ED50 of 0.37 mg/kg. The same compound yielded a concentration for half-maximal inhibition (IC50) in test [4] of 100 µM.

Regarding `O=C1CCC(c2ccc3c(c2)NCCO3)=NN1`, the values for the Activity in test [5], in test [6] and in test [7] were 15, -17 and 105, respectively. Moreover, it took a dose of 0.62 mg/kg to reach the 50% effect level in test [3] (ED50). In test [4], this compound gave an IC50 of 50 µM.

In the case of `C=CCN1N=C(c2ccc3c(c2)N(S(C)(=O)=O)CCO3)CCC1=O`, the Activity in test [5] is given as 10; in test [6] it was 4; in test [7], 37. In addition, the median effective dose (ED50) in test [3] was more than 1.88 mg/kg.

In the case of `CC1CC(=O)NN=C1c1ccc2c(c1)N(C1CCCC1)C(=O)C(C)O2` (centres undefined), the results for the Activity in test [5], in test [6] and in test [7] were 7, -5 and 36, respectively. In test [3], this compound had a 50% effective dose (ED50) of more than 1.88 mg/kg. Moreover, in test [4], the IC50 came to 8 µM.

In turn, `O=C1CCC(c2ccc3c(c2)NC(=O)CO3)=NN1` showed an Activity in test [5] of 9. In test [3], this compound came in with an ED50 of 0.7 mg/kg. This compound gave a concentration for half-maximal inhibition (IC50) in test [4] of 630 µM.

Take `CN1N=C(c2ccc3c(c2)N(S(C)(=O)=O)CCO3)CCC1=O`: the Activity came to 12 in test [5], 0 in test [6] and 26 in test [7]. For the same compound, the ED50 in test [3] was more than 1.88 mg/kg. Besides, the IC50 in test [4] turned out to be 100 µM.

On to `Cc1cc2c(c(C3=NNC(=O)CC3)c1)OCC(=O)N2`, for which the Activity in test [5] is listed as 2; in test [6], -12; in test [7], 32. This compound had an ED50 in test [3] of more than 1.88 mg/kg. In test [4], this compound gave an IC50 of 31 µM.

On to `CC1Oc2ccc(C3=NNC(=O)CC3)cc2NC1=O` (centres undefined), for which the Activity in test [5] turned out to be 24. In addition, in test [3], the 50% effect level (ED50) was put at a dose of 0.49 mg/kg. Also, in test [4], the IC50 is 14 µM.

For the compound `CC1(C)Oc2ccc(C3=NNC(=O)CC3)cc2NC1=O`, the results for the Activity in test [5], in test [6] and in test [7] were 14, -6 and 113, respectively. This compound yielded a 50% effective dose (ED50) in test [3] of 0.65 mg/kg. The same compound gave an IC50 in test [4] of 23 µM.

Consider `Cc1cc(C2=NNC(=O)CC2C)c2c(c1)N(C)C(=O)CO2` (centres undefined), for which the Activity is 19 in test [5], -17 in test [6] and 98 in test [7]. The compound further yielded a 50% effective dose (ED50) in test [3] of 0.75 mg/kg. This compound also had an IC50 in test [4] of 7.5 µM.

With `CCCCCN1N=C(c2ccc3c(c2)N(S(C)(=O)=O)CCO3)CCC1=O`, the figures for the Activity in test [5], in test [6] and in test [7] were -2, -6 and 22, respectively. The same compound showed an ED50 in test [3] of more than 1.88 mg/kg. This compound returned an IC50 in test [4] of 50 µM.

For the compound `CS(=O)(=O)N1CCOc2ccc(C3=NNC(=O)CC3)cc21`, the Activity in test [5] is given as 24; in test [6], -14; in test [7], 76. Besides, the 50% effective dose (ED50) in test [3] worked out at 1.33 mg/kg. Besides, the concentration for half-maximal inhibition (IC50) in test [4] is 9.5 µM.

As to `CC1CC(=O)NN=C1c1ccc2c(c1)N(C(C)C)C(=O)C(C)O2` (centres undefined), the Activity in test [5] is 8; in test [6], -16; in test [7] it was 83. In addition, the 50% effective dose (ED50) in test [3] was 0.47 mg/kg. Besides, the half-inhibitory concentration (IC50) in test [4] was 5 µM.

In the case of `Cc1cc2c(c(C3=NNC(=O)CC3C)c1)OCC(=O)N2` (centres undefined), the Activity in test [5] is 8; in test [6], -15; in test [7], 51. The 50% effect level in test [3] (ED50) was put at a dose of 1.8 mg/kg. This compound also returned an IC50 in test [4] of 28 µM.
